Screens (PubChem)
In the library only some 3.8% were active in any assay of this set; here they are far more common.
KCNQ1 act = potentiators or activators of KCNQ1 channel, primary screen, cell-based, thallium flux, high-throughput. Potassium voltage-gated channel subfamily KQT member 1 (Homo sapiens), P51787. CHO-K1 KCNQ1, thallium flux FluxOR fluorescence; stronger effect = higher value. B-score at 10 µM. hit rate 0.35% among 310,000. AID 2648, 2010;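 active = fluorescence ratio B-score, a plate-corrected score, at least three library SD, with initial intensity B-score within 5 SD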
Target sequence (P51787 whole entry, looked up): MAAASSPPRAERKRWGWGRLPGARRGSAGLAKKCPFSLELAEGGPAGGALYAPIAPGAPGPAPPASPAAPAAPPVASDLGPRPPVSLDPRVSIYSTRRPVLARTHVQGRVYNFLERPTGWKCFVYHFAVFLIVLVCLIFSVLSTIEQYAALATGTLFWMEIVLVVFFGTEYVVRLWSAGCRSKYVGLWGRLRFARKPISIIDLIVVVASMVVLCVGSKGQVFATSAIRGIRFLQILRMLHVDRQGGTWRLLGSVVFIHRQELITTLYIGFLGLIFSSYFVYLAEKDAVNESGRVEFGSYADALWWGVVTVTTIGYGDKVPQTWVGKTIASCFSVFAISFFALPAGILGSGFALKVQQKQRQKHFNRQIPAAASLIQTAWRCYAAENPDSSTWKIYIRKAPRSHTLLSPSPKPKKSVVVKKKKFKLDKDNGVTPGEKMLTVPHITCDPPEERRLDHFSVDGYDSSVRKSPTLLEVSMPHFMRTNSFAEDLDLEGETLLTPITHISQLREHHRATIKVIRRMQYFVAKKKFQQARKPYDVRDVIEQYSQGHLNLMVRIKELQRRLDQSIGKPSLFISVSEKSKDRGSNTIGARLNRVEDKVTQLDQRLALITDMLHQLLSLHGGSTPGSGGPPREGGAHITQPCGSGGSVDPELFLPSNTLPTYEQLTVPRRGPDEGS
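Medium – assay buffer, equal DMSO in all wells · Material – CHO-K1 cell line with stable KCNQ1 potassium channel expression · Signal – kinetic FluxOR thallium fluorescence, 10-s 1-Hz baseline, 110-s post-stimulus read · Compound – single concentration per compound, DMSO matched to controls · Schedule – 37 °C overnight plating, 90-min dark dye load, 20-min compound pretreatment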
hERG protect = hERG rescue from dofetilide block, primary screen, cell-based, CHO-hERG, FluxOR thallium flux, dofetilide IC70. Voltage-gated inwardly rectifying potassium channel KCNH2 (Homo sapiens), Q12809. dofetilide IC70 present. activation (rescue from dofetilide block), less the hit threshold, % at 10 µM. hit rate 0.51% among 310,000;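 active = activation above the mean of controls blocked by dofetilide plus 5 SD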;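 note: thallium influx through hERG after potassium depolarization seen as dye fluorescence rise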
Kir21 inh = inhibitors of mouse Kir2.1 inward-rectifier potassium channel; Inward rectifier potassium channel 2 (Mus musculus), P35561; HEK293-Kir2.1, FluxOR thallium flux fluorescence; stronger effect = lower value; hit rate 0.85% among 310,000; B-score at 10 µM; AID 1672, 2009;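 active = fluorescence ratio B-score at or below minus 3 SD of library scores, with starting-brightness B-score within 2 SD, cut at about -4.2 in these data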;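 note: channel flux triggered by added potassium and thallium sulfate stimulus; B-score of peak minus minimum fluorescence over baseline after thallium stimulus; more negative B-score means stronger Kir2.1 block with less thallium influx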
KCNK3 block = human KCNK3 channel inhibitors, primary screen, CHO cells, FluxOR thallium flux, B-score | hit rate 0.84% among 340,000 | AID 602410, 2012 | B-score at 10 µM | Potassium channel subfamily K member 3 (Homo sapiens), O14649 | FluxOR fluorescence; stronger effect = lower value;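 active = B-score under library mean minus 4 SD, starting fluorescence ratio at most library mean plus 5 SD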;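 note: more negative B-score means stronger inhibition of thallium flux through KCNK3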
KCNK9 block = KCNK9 potassium channel inhibitors, primary screen, HEK293 cells, thallium flux. Potassium channel subfamily K member 9 (Homo sapiens), Q9NPC2. AID 488922, 2010. hit rate 1.2% among 310,000. B-score at 10 µM. FluxOR thallium flux fluorescence; stronger effect = lower value;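 active = ratio B-score over 3 SD below the library mean, with starting fluorescence within 5 SD of its mean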;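 note: negative B-score means less thallium flux so channel inhibition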
KCNQ1 inh = inhibitors of human KCNQ1 channel, primary screen, cell-based, thallium flux, high-throughput. Potassium voltage-gated channel subfamily KQT member 1 (Homo sapiens), P51787. hit rate 1.3% among 310,000. B-score at 10 µM. CHO-K1 KCNQ1, FluxOR thallium flux fluorescence; stronger effect = higher value;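 active = compounds whose thallium flux B-score, printed positive for inhibition, exceeds three library SD while starting fluorescence stays within three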;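 note: channel opened by potassium depolarization with thallium stimulus after 20 min compound exposure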
KCNK9 inh conf = KCNK9 potassium channel inhibitors, confirmation, HEK293 cells, thallium flux, duplicate. FluxOR thallium flux fluorescence. hit rate 43% among 4,900. inhibition, % at 10 µM. AID 492992, 2010. shares compounds with KCNK9 block;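 active = thallium signal inhibited by more than 5 SD of the compound-free buffer control wells, on both duplicate plates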
Kir21 sel = mouse Kir2.1 channel inhibition, confirmation, selectivity assay for KCNK9 modulator project, cell-based, HEK293, thallium flux; shares compounds with KCNK9 block; Kir2.1 cells, FluxOR thallium flux fluorescence; inhibition, % at 10 µM; hit rate 4% among 4,900;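 active = thallium signal drop more than 5 SD beyond the mean of the no-compound control wells, seen in both duplicate plates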;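 note: signal is fluorescence rise after thallium addition divided by baseline fluorescence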
HEK293 Tl ctr = thallium flux in non-induced HEK293 cells, confirmation, counter-screen for KCNK9 inhibitor project, cell-based, second counter screen, non-induced KCNK9-HEK293; shares compounds with KCNK9 block; FluxOR thallium flux; inhibition, % at 10 µM; hit rate 40% among 4,900; AID 492997, 2010;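 active = thallium signal drop beyond 5 SD of the untreated control mean, on both duplicate plates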
Each line names hits and unclear results; the compound was inactive in the other large screens (follow-up assays come after a bar, where shown).

CCC(C)(C)C1CCc2c(sc(NC(=O)c3ccccc3C(=O)O)c2C#N)C1 (configuration not stated)	KCNQ1 act 9, hERG protect 15 | KCNK9 inh conf inactive | Kir21 sel inactive | HEK293 Tl ctr inactive
Cc1nc(N(C)Cc2ccccc2)c2nnn(Cc3ccccc3)c2n1	none | KCNK9 inh conf inactive | Kir21 sel inactive | HEK293 Tl ctr inactive
O=C(Cn1cncn1)N/N=C/c1ccccc1Cl	none
CN(C)S(=O)(=O)Oc1ccsc1C(=O)Nc1ccc(Cl)cc1	KCNK3 block -11, KCNK9 block -11 | KCNK9 inh conf 33% | Kir21 sel inactive | HEK293 Tl ctr 40%
OC(CSc1c(Cl)cccc1Cl)CN1CCN(c2ccc(F)cc2)CC1 (configuration not stated)	none | KCNK9 inh conf inactive | Kir21 sel inactive | HEK293 Tl ctr inactive
COc1ccc(C2CC(c3ccccc3)=NN2C(=O)COC(=O)C2(C)CC2(Cl)Cl)cc1 (configuration not stated)	none | KCNK9 inh conf inactive | Kir21 sel inactive | HEK293 Tl ctr inactive
CCOC(=O)CSc1nc2c(sc(=S)n2-c2ccccc2OC)c(=O)n1Cc1ccco1	KCNK9 block -9.1 | KCNK9 inh conf inactive | Kir21 sel inactive | HEK293 Tl ctr 36%
O=C(COc1ccc2c(c1)CCC2)N1CCN(c2ccccc2F)CC1	none | KCNK9 inh conf inactive | Kir21 sel inactive | HEK293 Tl ctr inactive
COc1ccc2nc(SCC(=O)Nc3ccc4[nH]c(=O)[nH]c4c3)[nH]c2c1	none (no result: KCNQ1 act, hERG protect, Kir21 inh, KCNK9 block, KCNQ1 inh)
CCc1ccc(OCCCC(=O)O)c(Br)c1	none
Cc1ccc(NC(=S)NNc2ccc([N+](=O)[O-])cc2S(=O)(=O)Nc2ccccc2C(=O)O)cc1C	none | KCNK9 inh conf inactive | Kir21 sel inactive | HEK293 Tl ctr inactive
COc1ccc(OC)c(C2SCCN2S(=O)(=O)c2cccc(C(F)(F)F)c2)c1 (configuration not stated)	KCNK9 block -15 | KCNK9 inh conf inactive | Kir21 sel inactive | HEK293 Tl ctr 60%
Cc1nnc(SCc2nnc(-c3cccs3)o2)n1Cc1ccccc1	none
Cc1ccc(C(C)C)c(OCCNCCc2ccccc2)c1	Kir21 inh -9.9 | KCNK9 inh conf inactive | Kir21 sel 50% | HEK293 Tl ctr inactive
COc1cccc(/C=N/Nc2ncnc3scc(-c4ccccc4)c23)c1O	none | KCNK9 inh conf inactive | Kir21 sel inactive | HEK293 Tl ctr inactive
c1ccc(CNc2nc3ccccc3n2CCN2CCOCC2)nc1	none
Cc1cccc(COCC(Cc2ccccc2)N2CCN(C(=O)c3cccc(C)c3)CCC2=O)c1 (configuration not stated)	none | KCNK9 inh conf inactive | Kir21 sel inactive | HEK293 Tl ctr inactive
Cc1cc(C)cc(NC(=O)c2cccn2-c2ncc(C(F)(F)F)cc2Cl)c1	none | KCNK9 inh conf inactive | Kir21 sel inactive | HEK293 Tl ctr inactive
Cc1ccccc1-c1ocnc1C(=O)Nc1ccccc1NC(=O)c1ccccn1	KCNK9 block -8.68 | KCNK9 inh conf 37.5% | Kir21 sel inactive | HEK293 Tl ctr inactive
CC(C)NC(=O)c1onc(CSc2ccc(Cl)cc2)c1C(=O)O	none
CSc1ccc(C(=O)C2CCCN(C(=O)c3cc4cc(F)ccc4[nH]3)C2)cc1 (configuration not stated)	none | KCNK9 inh conf inactive | Kir21 sel inactive | HEK293 Tl ctr inactive
COc1ccc(CCNC(=O)c2cc(-c3ccccc3)c(N3CCOCC3)s2)c(OC)c1OC	none | KCNK9 inh conf inactive | Kir21 sel inactive | HEK293 Tl ctr inactive
Cc1nn(-c2ccccc2)c(Cl)c1/C=C1\SC(=S)N(CCCCCC(=O)O)C1=O	none | KCNK9 inh conf inactive | Kir21 sel inactive | HEK293 Tl ctr inactive
Cc1ccccc1-c1noc(CCC(=O)NC2CCCCC2)n1	none
Cn1c(Cc2ccccc2)nnc1SCc1nc2ccccc2c(=O)[nH]1	none
O=C(COc1ccccc1[N+](=O)[O-])Nc1ccccc1N1CCCC1	none
CCO[C@@H]1OC(C(=O)N2CCN(Cc3ccccc3)CC2)=C[C@H](c2ccccc2)[C@H]1CCCO	none
COc1cccc(/C=C2\SC(=S)N(CC3CCCO3)C2=O)c1 (configuration not stated)	none | KCNK9 inh conf inactive | Kir21 sel inactive | HEK293 Tl ctr inactive
Cc1ccc(N2CCN(S(=O)(=O)c3ccc(Cl)s3)CC2C)cc1 (configuration not stated)	none | KCNK9 inh conf inactive | Kir21 sel inactive | HEK293 Tl ctr inactive
CCN1C(=S)N[C@@H](c2cccc(F)c2)C(C(=O)OC)=C1C	none
O=c1nc2ccccc2c2n1CC(CN1CCN(c3cccc(Cl)c3)CC1)N2 (configuration not stated)	none
CCNC(=O)c1cccc(NC(=O)CC2SC(N3CCCCC3)=NC2=O)c1 (configuration not stated)	none
CC(=O)n1cc([C@H]2C=C(C(=O)NCc3ccccc3)O[C@@H](OCCCCO)C2)c2ccccc21	none | KCNK9 inh conf inactive | Kir21 sel inactive | HEK293 Tl ctr inactive
CC1CCN(S(=O)(=O)c2ccc(NC(=O)Cn3nnc(-c4ccccc4F)n3)cc2)CC1	none
Nc1c(-c2ccccc2)c(CSc2nc3ccccc3[nH]2)nn1-c1ccc(Cl)cc1	KCNK9 block -9.28 | KCNK9 inh conf 60.0% | Kir21 sel inactive | HEK293 Tl ctr 28.5%
Cc1nc2ccc(NC(=O)c3ccc([N+](=O)[O-])cc3)cc2s1	none | KCNK9 inh conf inactive | Kir21 sel inactive | HEK293 Tl ctr inactive
Cc1cc(=O)n(CC(=O)NCCN2CCOCC2)c2c1c(C)nn2-c1ccccc1	none
COc1ccc(-c2nc(SC)n(S(=O)(=O)c3ccccc3)n2)cc1	none
COc1ccc(CN2CCN(Cc3cccc(Oc4ccccc4)c3)CC2)c(OC)c1OC	none | KCNK9 inh conf inactive | Kir21 sel inactive | HEK293 Tl ctr inactive
